Experimental data gathered from unrelated publications.
Lines come from different studies, so protocols differ. pEC50, pIC50, pKi: −log10 of the molar value.
Target: Sodium-dependent dopamine transporter (SLC6A3, Homo sapiens, UniProt Q01959)

| SMILES | observed | action | technique | measurement | result |
| --- | --- | --- | --- | --- | --- |
| CN1[C@H]2CC[C@@H]1[C@@H](c1cc(-c3ccccc3)no1)[C@H](OC(c1ccc(F)cc1)c1ccc(F)cc1)C2 | ligand displacement |  | radioligand | pKi | 7.55 |
| Fc1ccccc1C(Cc1ccccc1)N1CCCC1 (stereo not shown) | ligand displacement |  | radioligand | pKi | 6.49 |
| CCC[C@@H](C(=O)c1ccc(C)cc1)N1CCCC1 | transporter uptake | inhibitor | radiometric | pIC50 | 8.21 |
| C[C@@H](CN1CCC(Cc2ccccc2)CC1)[C@@H](O)c1ccc(O)cc1 (relative stereo) | ligand displacement |  | radioligand | pKi | 5.22 |
| CNc1nc2cc(OCCCCN3CCN(c4cccc(Cl)c4Cl)CC3)ccc2s1 | ligand displacement |  | radioligand | pKi | 5.55 |
| CN[C@]1(c2ccccc2Cl)CCCCC1=O | ligand displacement |  | radioligand | pIC50 | < 4.00 |
| CN[C@@H](C)C(=O)c1ccccc1 | calcium signal | agonist | fluorescence | pEC50 | 6.62 |
| CC(NCc1ccccc1)C(=O)c1ccc2c(c1)OCO2 (stereo not shown) | ligand displacement |  | radioligand | pKi | > 7.00 |
| CNC(C)(C)C(=O)c1ccccc1 | calcium signal | agonist | fluorescence | pEC50 | 6.23 |
| NCCc1ccc(Oc2ccc(O)cc2)c(I)c1 | ligand displacement |  | radioligand | pIC50 | 6.10 |
